Test results reported in ChEMBL document CHEMBL4665761, “Optimizing the Benefit/Risk of Acetyl-CoA Carboxylase Inhibitors through Liver Targeting” (J Med Chem, 2020).

How the values were obtained:
[1] = Drug uptake in Wistar-Hannover rat assessed as plasma concentration at 30 mg/kg, po after 6 hrs by LC/MS-MS analysis; assay type: ADME, organism-based
Outline: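 Male Wistar-Hannover rats, n = 2 or 3, given an oral suspension in 0.5% methyl cellulose with 0.1% Tween 80; one compound was dosed as the HCl salt. Total plasma and liver concentrations were measured 6 h post-dose. Kp = liver/plasma total concentration. Kpu,u uses fu values from equilibrium dialysis.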

[2] = Toxicity in cynomolgus monkey assessed as reduction in platelet count at >= 30 mg/kg, po after 14 days; assay type: organism-based, Macaca fascicularis; details: in vivo
[3] = Toxicity in cynomolgus monkey assessed as reduction in platelet count at 3 to 10 mg/kg, po after 14 days; assay type: organism-based, Macaca fascicularis; details: in vivo, 336 h, dose 3-10 mg/kg, time 14 day
[4] = Inhibition of DNL in cynomolgus monkey assessed as fructose-induced DNL level at 10 mg/kg, po after 9 hrs relative to control; assay type: functional; details: Macaca fascicularis
Outline: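 Male cynomolgus macaques were fasted overnight and enriched with plasma D2O, then given a single 10 mg/kg PO dose. Fructose was given orally every 30 min from t = 0, with a banana at hours 2 and 3. Deuterium incorporation into plasma TG palmitate was followed over 9 h, n = 12, mean ± SEM, versus vehicle.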

[5] = Inhibition of DNL in po dosed Sprague-Dawley rat assessed as reduction in DNL level in liver pretreated with one hr followed by [14C]-acetate treatment and measured after 1 hr; assay type: functional, organism-based
Outline: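 Sprague-Dawley rats given single oral doses of 0.03–300 mg/kg in 0.5% methyl cellulose vehicle, n = 16 per dose. Read-out is incorporation of 14C-acetate into lipids in liver, bone marrow and lung, measured at 2 h post-dose relative to vehicle. Data are mean ± SEM. EC50 is reported with a 95% confidence interval.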

CHO = assay: Genotoxicity in CHO cells in presence of (aroclor-induced rat liver S9 fraction/NADPH by micronucleus test; assay type: toxicity, cell-based, Cricetulus griseus; details: chinese hamster
Outline: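 In vitro micronucleus assay in Chinese hamster ovary or TK6 cells, run with and without metabolic activation by aroclor-induced rat liver S9 fraction plus NADPH.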

[6] = Genotoxicity in Salmonella typhimurium TA1537 by Ames test; assay type: toxicity; details: salmonella enterica subsp. enterica serovar typhimurium
Outline: (§1)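 Ames test in Salmonella strains TA98, TA100, TA1535 and TA1537, run with and without aroclor-induced rat liver S9 plus NADPH.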

[7] = Genotoxicity in Salmonella typhimurium TA1535 by Ames test; assay type: toxicity; details: salmonella enterica subsp. enterica serovar typhimurium; outline: as §1
[8] = biological target: UDP-glucuronosyltransferase 2B15 (Homo sapiens, UniProt P54855); assay: Inhibition of UGT2B15 in human liver microsomes in presence of UDPGA by LC-MS/MS analysis; assay type: ADME
Chain of UDP-glucuronosyltransferase 2B15 (P54855 whole entry): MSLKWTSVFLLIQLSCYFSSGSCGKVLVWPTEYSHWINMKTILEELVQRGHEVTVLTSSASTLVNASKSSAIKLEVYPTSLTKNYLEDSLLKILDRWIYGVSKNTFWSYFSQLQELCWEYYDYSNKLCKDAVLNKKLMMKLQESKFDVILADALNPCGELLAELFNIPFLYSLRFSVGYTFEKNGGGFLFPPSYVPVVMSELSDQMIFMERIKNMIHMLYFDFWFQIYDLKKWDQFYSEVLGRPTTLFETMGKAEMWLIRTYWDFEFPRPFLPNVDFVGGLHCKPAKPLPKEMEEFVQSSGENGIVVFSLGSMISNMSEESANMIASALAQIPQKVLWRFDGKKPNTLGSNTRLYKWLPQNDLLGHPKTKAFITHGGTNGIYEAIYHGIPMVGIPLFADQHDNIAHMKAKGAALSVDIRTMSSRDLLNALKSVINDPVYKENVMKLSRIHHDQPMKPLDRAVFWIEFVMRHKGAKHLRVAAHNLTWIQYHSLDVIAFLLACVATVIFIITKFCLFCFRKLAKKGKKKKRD

Cytochrome P450 3A4 [9] = biological target: T1, Cytochrome P450 3A4 (Homo sapiens, UniProt P08684); assay: Activation of CYP3A4 in human hepatocytes at 0.5 to 200 uM; assay type: ADME, cell-based, Hepatocyte; details: dose 0.5-200 µM
T1 sequence (P08684 whole entry): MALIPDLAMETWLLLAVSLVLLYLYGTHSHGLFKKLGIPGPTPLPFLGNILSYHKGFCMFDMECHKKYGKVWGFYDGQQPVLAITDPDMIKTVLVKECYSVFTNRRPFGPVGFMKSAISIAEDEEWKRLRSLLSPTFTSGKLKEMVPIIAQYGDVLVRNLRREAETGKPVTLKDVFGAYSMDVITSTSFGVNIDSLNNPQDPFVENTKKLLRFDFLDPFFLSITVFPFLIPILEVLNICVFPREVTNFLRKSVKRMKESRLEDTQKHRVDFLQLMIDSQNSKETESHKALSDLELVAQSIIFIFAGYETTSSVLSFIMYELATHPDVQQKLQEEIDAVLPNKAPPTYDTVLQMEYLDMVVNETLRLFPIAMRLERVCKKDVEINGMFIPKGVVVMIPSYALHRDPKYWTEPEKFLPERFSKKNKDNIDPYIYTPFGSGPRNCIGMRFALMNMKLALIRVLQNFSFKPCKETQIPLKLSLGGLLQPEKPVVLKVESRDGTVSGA
Outline: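 Individual human hepatocyte lots treated at 0.5–200 µM. Read-out is CYP3A4 enzyme activity.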

Cytochrome P450 3A4 [10] = biological target: T1, Cytochrome P450 3A4; assay: inhibition of CYP3A4 in human liver microsomes; assay type: ADME
Cytochrome P450 2C9 = Cytochrome P450 2C9 (Homo sapiens, UniProt P11712); assay: inhibition of CYP2C9 in human liver microsomes; assay type: ADME
Chain of Cytochrome P450 2C9 (P11712 whole entry, the tested form may be a part): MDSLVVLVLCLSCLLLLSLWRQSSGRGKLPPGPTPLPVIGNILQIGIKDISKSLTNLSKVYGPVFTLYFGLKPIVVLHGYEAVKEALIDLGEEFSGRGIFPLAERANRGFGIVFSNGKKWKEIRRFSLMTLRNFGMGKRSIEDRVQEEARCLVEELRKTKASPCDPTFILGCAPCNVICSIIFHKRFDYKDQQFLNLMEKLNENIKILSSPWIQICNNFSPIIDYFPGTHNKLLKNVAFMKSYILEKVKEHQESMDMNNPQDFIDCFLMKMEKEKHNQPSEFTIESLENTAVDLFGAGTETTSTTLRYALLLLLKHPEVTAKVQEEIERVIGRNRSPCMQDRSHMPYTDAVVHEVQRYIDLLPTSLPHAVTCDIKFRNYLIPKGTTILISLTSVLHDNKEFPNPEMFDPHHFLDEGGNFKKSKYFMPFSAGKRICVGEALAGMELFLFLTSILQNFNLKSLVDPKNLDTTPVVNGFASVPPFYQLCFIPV

[11] = Drug uptake in human hepatocytes assessed as passive diffusion clearance at 1 uM up to 15 mins in presence of rifamycin SV by LC-MS/MS analysis; assay type: ADME, cell-based, Hepatocyte; details: 0.25 h
Acetyl-CoA carboxylase 2 = Acetyl-CoA carboxylase 2 (Homo sapiens, UniProt O00763); assay: Uncompetitive inhibition of human ACC2 incubated for 15 mins in presence of ATP by Line weaver-Burk plot analysis
Chain of Acetyl-CoA carboxylase 2 (O00763 whole entry): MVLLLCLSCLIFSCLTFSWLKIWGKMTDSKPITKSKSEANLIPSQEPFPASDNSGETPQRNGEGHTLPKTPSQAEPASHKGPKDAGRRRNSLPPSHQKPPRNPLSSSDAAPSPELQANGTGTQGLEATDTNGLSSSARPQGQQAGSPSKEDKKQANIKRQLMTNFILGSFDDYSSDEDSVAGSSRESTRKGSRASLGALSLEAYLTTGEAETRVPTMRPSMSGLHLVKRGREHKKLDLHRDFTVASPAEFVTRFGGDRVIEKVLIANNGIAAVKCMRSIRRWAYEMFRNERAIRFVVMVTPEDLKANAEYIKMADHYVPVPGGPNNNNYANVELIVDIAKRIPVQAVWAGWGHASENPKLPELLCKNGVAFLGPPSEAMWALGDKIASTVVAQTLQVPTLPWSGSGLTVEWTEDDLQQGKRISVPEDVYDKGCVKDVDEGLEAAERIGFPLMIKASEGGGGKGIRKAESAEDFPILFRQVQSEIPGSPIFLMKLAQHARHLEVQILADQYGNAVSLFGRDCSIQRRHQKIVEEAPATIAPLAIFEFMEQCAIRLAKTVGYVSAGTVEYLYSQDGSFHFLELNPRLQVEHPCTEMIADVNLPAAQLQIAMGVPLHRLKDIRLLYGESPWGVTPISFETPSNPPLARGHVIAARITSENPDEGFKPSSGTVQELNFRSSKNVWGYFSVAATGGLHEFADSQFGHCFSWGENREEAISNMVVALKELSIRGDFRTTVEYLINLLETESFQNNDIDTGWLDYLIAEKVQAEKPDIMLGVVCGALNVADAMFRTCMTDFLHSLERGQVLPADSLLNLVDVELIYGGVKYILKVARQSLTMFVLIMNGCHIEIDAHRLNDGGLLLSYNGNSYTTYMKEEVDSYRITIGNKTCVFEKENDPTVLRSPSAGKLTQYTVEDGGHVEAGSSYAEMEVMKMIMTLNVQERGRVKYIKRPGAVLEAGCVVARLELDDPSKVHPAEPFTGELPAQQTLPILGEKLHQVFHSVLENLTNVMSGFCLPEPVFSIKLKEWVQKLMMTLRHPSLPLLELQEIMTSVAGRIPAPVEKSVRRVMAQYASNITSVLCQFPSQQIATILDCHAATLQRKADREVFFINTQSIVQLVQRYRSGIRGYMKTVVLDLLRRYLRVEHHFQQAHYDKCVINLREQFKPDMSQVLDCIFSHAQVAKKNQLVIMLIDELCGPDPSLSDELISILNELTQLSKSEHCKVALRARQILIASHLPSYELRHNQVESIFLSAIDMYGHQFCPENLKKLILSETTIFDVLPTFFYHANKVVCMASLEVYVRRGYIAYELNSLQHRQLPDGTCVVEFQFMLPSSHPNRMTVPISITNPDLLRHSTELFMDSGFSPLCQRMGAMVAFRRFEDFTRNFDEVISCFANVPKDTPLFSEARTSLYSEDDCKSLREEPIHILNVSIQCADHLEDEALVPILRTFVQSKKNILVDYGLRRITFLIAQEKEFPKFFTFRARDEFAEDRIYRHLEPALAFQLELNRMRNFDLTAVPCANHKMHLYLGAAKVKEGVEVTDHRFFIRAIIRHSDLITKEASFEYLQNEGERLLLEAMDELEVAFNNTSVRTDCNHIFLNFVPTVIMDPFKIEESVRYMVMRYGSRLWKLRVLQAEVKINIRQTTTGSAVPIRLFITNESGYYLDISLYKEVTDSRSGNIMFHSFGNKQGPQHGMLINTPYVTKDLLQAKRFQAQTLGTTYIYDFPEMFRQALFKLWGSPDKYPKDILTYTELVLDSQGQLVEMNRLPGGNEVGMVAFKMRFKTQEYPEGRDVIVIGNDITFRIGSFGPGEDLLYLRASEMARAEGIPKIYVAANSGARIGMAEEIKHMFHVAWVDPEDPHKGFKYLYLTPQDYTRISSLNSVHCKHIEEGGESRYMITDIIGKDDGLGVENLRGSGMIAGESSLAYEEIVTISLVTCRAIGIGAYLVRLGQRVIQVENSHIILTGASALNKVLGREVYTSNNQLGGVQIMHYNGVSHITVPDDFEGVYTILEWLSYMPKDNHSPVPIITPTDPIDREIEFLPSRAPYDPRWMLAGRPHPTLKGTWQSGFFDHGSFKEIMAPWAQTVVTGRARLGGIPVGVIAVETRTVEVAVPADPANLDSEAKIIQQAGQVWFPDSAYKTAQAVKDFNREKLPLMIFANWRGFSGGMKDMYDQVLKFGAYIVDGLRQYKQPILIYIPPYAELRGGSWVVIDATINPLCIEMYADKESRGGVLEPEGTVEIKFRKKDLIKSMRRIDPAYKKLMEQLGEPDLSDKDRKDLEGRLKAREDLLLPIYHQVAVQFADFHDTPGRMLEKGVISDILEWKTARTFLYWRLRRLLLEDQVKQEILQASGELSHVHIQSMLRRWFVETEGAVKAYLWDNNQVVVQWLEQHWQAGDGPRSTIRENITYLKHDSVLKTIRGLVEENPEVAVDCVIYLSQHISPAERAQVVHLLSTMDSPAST
Outline: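 Radioenzymatic assay with purified ACC isozymes, measuring [14C]-bicarbonate incorporation into [14C]-malonyl-CoA. Mode of inhibition taken from substrate concentration-dependence experiments varying ATP or carbonate. IC50 dose-response run at saturating ATP.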

[12] = Drug excretion in Wistar-Hannover rat urine at 1 mg/kg, iv and measured up to 24 hrs by LC/MS-MS analysis; assay type: ADME, organism-based; details: read-out: Drug excretion
[13] = Apparent volume of distribution at steady state in cynomolgus monkey plasma at 1 mg/kg, iv and measured up to 72 hrs by LC/MS-MS analysis; assay type: ADME, organism-based, Macaca fascicularis; details: read-out: Vdss(app)
Outline: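 Cynomolgus monkeys dosed 1 mg/kg IV as the tris salt in 2% N-methylpyrrolidone/98% sulfobutylether-β-cyclodextrin (12.5%) in 50 mM TRIS, pH 8.0, or PO as the tris salt. Plasma was analysed by LC-MS/MS, n = 2. CL = IV dose/AUC; Vss = dose/(AUC × elimination rate constant); Cmax taken from observed data.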

[14] = Ratio of drug uptake in Wistar-Hannover rat liver to plasma at 10 mg/kg, po after 6 hrs by LC/MS-MS analysis; assay type: ADME, organism-based; details: liver and plasma
Outline: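 Male Wistar-Hannover rats (n = 2 or 3) dosed orally as a suspension in 0.5% methyl cellulose with 0.1% Tween 80. Plasma and liver sampled 6 h post-dose. Kp is total liver/plasma; Kpu,u uses unbound fractions from equilibrium dialysis of plasma and liver.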

OATP1B3 = biological target: T2, OATP1B3 (Homo sapiens, UniProt Q9NPD5); assay: Substrate activity at human OATP1B3 stably expressed in HEK293 cells assessed as ratio of total to passive cellular uptake at 1 to 3 uM incubated for 0.5 to 4 mins by LC/MS-MS analysis; assay type: ADME, cell-based; details: HEK293 cells stably expressing human OATP1B3, dose 1-3 µM, time 0.5-4 min
T2 sequence (Q9NPD5 whole entry): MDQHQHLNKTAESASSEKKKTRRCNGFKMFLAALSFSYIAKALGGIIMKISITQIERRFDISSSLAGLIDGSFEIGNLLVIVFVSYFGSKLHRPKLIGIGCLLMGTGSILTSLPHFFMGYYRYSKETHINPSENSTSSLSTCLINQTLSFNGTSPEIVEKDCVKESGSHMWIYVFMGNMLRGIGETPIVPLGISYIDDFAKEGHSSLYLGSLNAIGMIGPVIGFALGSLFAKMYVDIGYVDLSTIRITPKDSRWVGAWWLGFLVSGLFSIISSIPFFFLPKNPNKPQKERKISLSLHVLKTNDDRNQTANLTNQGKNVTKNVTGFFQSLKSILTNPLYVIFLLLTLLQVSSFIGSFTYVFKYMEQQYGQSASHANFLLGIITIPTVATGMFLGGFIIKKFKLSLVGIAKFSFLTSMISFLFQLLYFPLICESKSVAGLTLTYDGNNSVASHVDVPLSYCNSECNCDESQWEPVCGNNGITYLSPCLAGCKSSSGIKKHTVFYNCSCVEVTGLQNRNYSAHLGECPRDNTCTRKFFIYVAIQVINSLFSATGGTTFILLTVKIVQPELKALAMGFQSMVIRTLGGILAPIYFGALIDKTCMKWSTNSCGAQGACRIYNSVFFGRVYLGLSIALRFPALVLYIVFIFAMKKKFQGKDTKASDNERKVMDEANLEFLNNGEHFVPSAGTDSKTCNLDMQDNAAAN
Outline: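 Stably transfected HEK293 cells and wild-type parental cells, cultured to confluency in DMEM with 10% heat-inactivated FBS and 5 µg/mL blasticidin. Uptake at 1–3 µM in HBSS/20 mM HEPES pH 7.4, 37 °C, 0.5–4.0 min. Cells washed in ice-cold buffer, lysed in MeOH, quantified by LC-MS/MS and normalized to protein. Ratio is transfected/parental uptake; >2 denotes substrate.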

COc1cc(C(=O)N2CCC3(CC2)CC(=O)c2nn(C(C)(C)C)cc2O3)cc(-c2ccc(C(=O)O)cc2)n1
concentration at 6 h [1]: 41.7 ng/mL

COc1cc(C(=O)N2CCC3(CC2)CC(=O)c2c(cnn2C(C)C)C3)cc(-c2ccc(C(=O)O)cc2)n1 [CLESACOSTAT]
Activity [2]: Toxic
Activity [3]: Non-Toxic
inhibition in vivo at 10 mg/kg [4]: 100%
EC50 [5]: 5.4 nM
Activity (CHO): Non-Toxic
Activity [6]: Non-Toxic
Activity [7]: Non-Toxic
IC50 [8]: > 20000 nM
Activity (Cytochrome P450 3A4 [9]): Not Active
IC50 (Cytochrome P450 3A4 [10]): > 50000 nM
IC50 (Cytochrome P450 2C9): > 50000 nM
CLH [11]: 2.7 µL/min/mg
IC50 (Acetyl-CoA carboxylase 2): 8.66 nM
dose excreted at 24 h [12]: < 2%
Vd [13]: 0.49 L/kg
Kp at 6 h [14]: 78
uptake ratio at up to 3 µM (OATP1B3): 2.5
